Test results as given in ChEMBL document CHEMBL5150022, “Small Molecule Inhibitors of Lymphocyte Perforin as Focused Immunosuppressants for Infection and Autoimmunity” (J Med Chem, 2022).
“And” between values parts separate entries of the source, which are not always exact repeats. Equal entries are not always repeated. Values belong to the compound of their own block, whether it stands above or below them.

What was measured:
[1] = Cytotoxicity against human Natural killer cells assessed as reduction in cell viability at 20 uM
[2] = Cytotoxicity against human Natural killer cells at 20 uM; settings: natural killer cell
[3] = Antiproliferative activity against human KHYG-1 at 20 uM incubated for 20 mins; format: functional
[4] = Inhibition of Perforin-1 in sheep red blood cells incubated for 30 mins; format: cell-based, Ovis aries; settings: rbc
Procedure, shortened: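 Recombinant mouse perforin-mediated lysis of sheep red blood cells, read as turbidity change by absorbance at 650 nm. Compounds first tested at a single 20 μM point, then at 100, 20, 4, 0.8 and 0.16 μM to give IC₅₀. Hits were rechecked with 0.1% BSA.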

[5] = molecular target: T1, Perforin-1 (Homo sapiens) (UniProt P14222); test: Inhibition of Perforin-1 in human Jurkat cells at 20 uM incubated for 4 hrs relative to control; format: cell-based
T1 sequence (whole entry): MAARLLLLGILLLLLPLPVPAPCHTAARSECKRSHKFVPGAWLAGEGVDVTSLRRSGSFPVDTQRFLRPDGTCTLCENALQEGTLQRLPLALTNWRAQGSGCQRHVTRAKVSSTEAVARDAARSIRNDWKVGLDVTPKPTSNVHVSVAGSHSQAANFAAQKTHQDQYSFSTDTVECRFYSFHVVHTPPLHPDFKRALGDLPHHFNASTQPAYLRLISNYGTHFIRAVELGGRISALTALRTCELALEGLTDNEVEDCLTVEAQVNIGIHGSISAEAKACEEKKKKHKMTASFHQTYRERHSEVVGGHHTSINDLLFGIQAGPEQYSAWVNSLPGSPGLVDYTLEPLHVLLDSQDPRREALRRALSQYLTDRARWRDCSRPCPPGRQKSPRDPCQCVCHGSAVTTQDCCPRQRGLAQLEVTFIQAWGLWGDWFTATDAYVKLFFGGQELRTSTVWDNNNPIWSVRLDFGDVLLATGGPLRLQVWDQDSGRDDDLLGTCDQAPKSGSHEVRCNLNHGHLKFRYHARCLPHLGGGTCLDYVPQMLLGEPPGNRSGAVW

[6] = Reversal of Perforin-1 dependent NK-cell mediated graft rejection in human KHYG-1 cells assessed as reduction in perforin-1 activity at 90 mg/kg for 24 days relative to control; format: functional; parameters: scale not given: the % may be the effect or the level left; settings: time 24 day
[7] = Toxicity in C57BL/6 mouse assessed as effect on aspartate transaminase level at 100 mg/kg, po measured for 2 days; format: organism-based; settings: in vivo, 48 h, time 2 day
[8] = molecular target: T1, Perforin-1 (Homo sapiens); test: Inhibition of Perforin-1 in human KHYG-1 cells assessed as unbound concentration; format: cell-based
Procedure, shortened: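 KHYG1 NK cell killing of ⁵¹Cr-labelled K562 targets; IC₉₀ determined. Compound binding to proteins in the assay medium was measured and used to estimate the unbound IC₉₀.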

[9] = Toxicity in C57BL/6 mouse assessed as animal survival at 100 mg/kg, po measured for 2 days; format: organism-based; settings: in vivo, time 2 day, read-out: Activity
[10] = Plasma protein binding in mouse; format: ADME, cell-free; settings: read-out: PPB (converted)
[11] = Elimination half life in mouse plasma at 10 to 160 mg/kg, po measured for 24 hrs; format: ADME, organism-based; settings: dose 10-160 mg/kg, read-out: beta t1/2 (converted)
[12] = molecular target: T2, Perforin-1 (Mus musculus) (UniProt P10820); test: Inhibition of mouse Perforin-1 in Natural killer cell at 20 uM relative to control
T2 sequence (whole entry): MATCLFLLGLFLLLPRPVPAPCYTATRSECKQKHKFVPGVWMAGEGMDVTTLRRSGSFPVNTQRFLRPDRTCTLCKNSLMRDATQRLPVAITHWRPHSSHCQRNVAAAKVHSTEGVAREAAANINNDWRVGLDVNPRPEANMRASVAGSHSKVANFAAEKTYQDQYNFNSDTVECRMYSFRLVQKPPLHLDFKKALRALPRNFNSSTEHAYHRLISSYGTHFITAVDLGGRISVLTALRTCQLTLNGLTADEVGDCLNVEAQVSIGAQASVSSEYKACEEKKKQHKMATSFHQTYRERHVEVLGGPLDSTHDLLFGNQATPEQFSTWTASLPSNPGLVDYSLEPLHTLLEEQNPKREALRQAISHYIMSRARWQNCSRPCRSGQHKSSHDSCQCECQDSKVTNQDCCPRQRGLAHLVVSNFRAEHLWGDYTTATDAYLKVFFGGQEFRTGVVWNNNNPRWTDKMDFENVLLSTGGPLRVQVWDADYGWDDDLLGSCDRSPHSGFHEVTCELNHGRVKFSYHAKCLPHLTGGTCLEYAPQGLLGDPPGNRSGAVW

[13] = Mutagenicity in Salmonella typhimurium TA100 by AMES test; format: toxicity, Salmonella enterica subsp. enterica serovar Typhimurium
Acetylcholinesterase = Acetylcholinesterase (Homo sapiens, UniProt P22303); test: Inhibition of AChE (unknown origin)
[14] = molecular target: Beta-secretase 1 (Homo sapiens) (UniProt P56817); test: Inhibition of BACE1 (unknown origin) at 1 uM relative to control
Brain [15] = test: Anti-neuroinflammation in LPS-induced mouse brain assessed as reduction in prostaglandin E2 production at 250 microg/kg administered for 3 days; format: functional; parameters: scale not given: the % may be the effect or the level left; settings: dose 250 µg/kg; time 3 day
Brain [16] = test: Anti-neuroinflammation in LPS-induced mouse brain assessed as reduction in caspase-3/7 production at 250 microg/kg administered for 3 days; format: functional; parameters: scale not given: the % may be the effect or the level left; settings: dose 250 µg/kg; time 3 day
[17] = Stability in human plasma incubated for 24 hrs by HPLC analysis; format: ADME, cell-free; settings: read-out: Stability
Procedure, shortened: (§1)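 Compound incubated in human or mouse plasma at 37 °C for 24 h; parent remaining quantified by HPLC.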

[18] = Stability in mouse plasma incubated for 24 hrs by HPLC analysis; format: ADME, cell-free; settings: read-out: Stability
Procedure, shortened: as §1

[19] = molecular target: T1, Perforin-1 (Homo sapiens); test: Inhibition of Perforin-1 in human Natural killer cells at 20 uM incubated after 24 hrs relative to control; format: cell-based; settings: Natural killer cell, time 4.0 hrs, in the assay text read “after 4 hrs” for “after 24 hrs”
Procedure, shortened: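 Human KHYG1 NK cells plus medium coincubated with inhibitor at 20 μM final, or 5 μM in one case. ⁵¹Cr-labelled K562 leukaemia targets added; lysis measured by ⁵¹Cr release after 4 h. Effector NK cell viability measured 24 h later.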

Acetylcholinesterase, sequence (P22303 whole entry): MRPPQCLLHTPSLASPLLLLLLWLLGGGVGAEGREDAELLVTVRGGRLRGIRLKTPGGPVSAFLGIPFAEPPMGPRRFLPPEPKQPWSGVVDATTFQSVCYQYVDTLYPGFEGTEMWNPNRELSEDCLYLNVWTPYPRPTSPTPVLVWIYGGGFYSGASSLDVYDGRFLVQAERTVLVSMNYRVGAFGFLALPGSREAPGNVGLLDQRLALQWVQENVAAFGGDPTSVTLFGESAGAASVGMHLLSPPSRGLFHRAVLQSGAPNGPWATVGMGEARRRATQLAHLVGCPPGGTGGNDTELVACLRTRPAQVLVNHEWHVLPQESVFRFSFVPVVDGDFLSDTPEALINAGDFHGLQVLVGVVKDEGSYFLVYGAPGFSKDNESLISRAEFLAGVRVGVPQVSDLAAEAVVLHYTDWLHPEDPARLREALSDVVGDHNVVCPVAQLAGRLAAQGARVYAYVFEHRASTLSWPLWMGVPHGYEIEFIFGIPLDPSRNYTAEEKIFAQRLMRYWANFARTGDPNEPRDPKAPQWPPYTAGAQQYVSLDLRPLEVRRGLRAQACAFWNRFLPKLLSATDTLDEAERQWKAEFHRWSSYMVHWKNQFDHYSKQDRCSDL
Beta-secretase 1 (Homo sapiens), sequence (P56817 whole entry): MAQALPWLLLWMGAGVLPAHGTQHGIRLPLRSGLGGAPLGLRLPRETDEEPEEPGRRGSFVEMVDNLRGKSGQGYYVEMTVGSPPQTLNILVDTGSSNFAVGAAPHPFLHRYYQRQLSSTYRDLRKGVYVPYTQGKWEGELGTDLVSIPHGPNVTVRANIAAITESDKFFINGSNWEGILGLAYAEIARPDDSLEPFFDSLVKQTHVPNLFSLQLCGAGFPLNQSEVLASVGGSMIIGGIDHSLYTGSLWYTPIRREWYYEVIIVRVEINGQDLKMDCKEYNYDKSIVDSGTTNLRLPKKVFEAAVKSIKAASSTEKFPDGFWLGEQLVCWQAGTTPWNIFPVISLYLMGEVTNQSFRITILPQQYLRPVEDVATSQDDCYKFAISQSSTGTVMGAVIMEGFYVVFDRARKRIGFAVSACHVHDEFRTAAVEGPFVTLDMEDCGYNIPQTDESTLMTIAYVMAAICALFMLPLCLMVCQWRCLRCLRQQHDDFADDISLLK

SMILES: NC(=O)c1ccc(-c2ccc(-c3ccc4c(c3)COC4=O)s2)cn1
Activity [1]: 82% | Activity [2]: 80%

SMILES: CNC(=O)c1ccc(-c2c(C#N)c(N)n3c(nc4ccccc43)c2C#N)cc1
Activity [3]: 84% | IC50 [4]: 1.04 µM | inhibition [5]: 91%

SMILES: COc1ncc(-c2ccc(-c3cnc4c(c3)CN(C)C4=O)s2)cc1NS(=O)(=O)c1ccc(F)cc1F
Activity [6]: 66%

SMILES: CN1Cc2cc(-c3ccc(-c4cncc(NS(=O)(=O)c5ccccc5[N+](=O)[O-])c4)s3)ccc2C1=O
Activity [7]: 60% | IC90 [8]: 0.77 µM | survival at 48 h [9]: 100% | fraction unbound [10]: 0.002 | half-life [11]: 2.4 h

SMILES: O=C1NC(=S)N/C1=C/c1ccc(-c2ccc3c(c2)CCNC3=O)s1
IC50 [4]: 14.7 µM | inhibition [12]: 60% | inhibition [5]: 98%

SMILES: Cc1cc2c(c(=S)[nH]1)C(=O)O/C2=C\c1ccc(C)o1
IC50 [4]: 9.7 µM | IC50 [13]: 3.4 µM | inhibition [5]: 100%

SMILES: O=C1OCc2cc(-c3ccc(-c4ccc(CO)cc4)s3)ccc21
IC50 (Acetylcholinesterase): 8 µM | inhibition [14]: 72% | Activity (Brain [15]): 55% | Activity (Brain [16]): 63%

Now from value to compound, other results behind:

IC50 [4]: 7.2 µM | inhibition [5]: 99%
SMILES: O=C1NC(=S)N/C1=C/c1ccc(-c2ccc3c(c2)COC3=O)o1

IC50 [4]: 0.97 µM | inhibition [5]: 63%
SMILES: Cc1cc2c(c(=S)[nH]1)C(=O)O/C2=C\c1cc2ccccc2s1
Activity [3]: 89%

remaining at 24 h [17]: 46% | IC50 [4]: 13.2 µM | remaining at 24 h [18]: 75% | inhibition [5]: 52%
SMILES: NC(=O)c1ccc(-c2ccc(-c3ccc4c(c3)COC4=O)s2)cc1
Activity [3]: 70% | Activity [1]: 90% | inhibition [19]: 63% | Activity [2]: 38% and 63%
